This data set has as its system MS2 coat protein. Kind of data set: apparent Kd, MS2 coat protein; higher = weaker binding; RNA-MaP array. The gist of the method:
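Apparent Kd is the median of per-cluster binding-curve fits for designed RNAs transcribed from sequenced DNA templates on an Illumina sequencing chip. The RNAs were incubated at room temperature with fluorescently labeled MS2 coat protein at 1.5 nM to 3 μM, with or without input ligand, and designs measured on fewer than 10 clusters were excluded.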

Where [1] appears, read: designed as: OFF switch for flavin mononucleotide, no ligand.
Where [2] appears, read: ligand present: flavin mononucleotide, designed as: OFF switch for flavin mononucleotide.
Setting [3] is: designed as: ON switch for flavin mononucleotide, no ligand.
[4] abbreviates: ligand present: flavin mononucleotide, designed as: ON switch for flavin mononucleotide.
[5] abbreviates: designed as: ON switch for theophylline, no ligand.
Setting [6] is: ligand present: theophylline, designed as: ON switch for theophylline.

In the case of “GUGAAACAUGAGGAUCACCCAUGUUAGGAUAUAGGUAACCUAGUACAUGAUCUGCUGGCUAGAAGGAACUGGAU”, the “apparent Kd” value is, setting by setting: under setting [1], 14.2 nM; under setting [2], 11.5 nM.
On to “CUCAAUUAAGAGAAGGUUACUUGUGUUACGUGUAAAGGAUAUCUAAGCGCUAGGCACAUGAGGAUCACCCAUGUUCCUGCCUUU”, for which the “apparent Kd” value under setting [3] was determined as 7.64 nM and the “apparent Kd” value under setting [4] was 6.03 nM.
Taken in the same sequence, the figures for “AAGGAACAUGAGGAUCACCCAUGUGCUUGCCAGCAAGGAUAUGGUUGUGACAUCUAUAUGCCAGAAGGUGCCGGAC” were 286 nM and 85.6 nM.
As to “CCCACGUACGAGAAGGCACCGGUUUGAUCCACGUAAGUCCUUUACAUGAGGAUCACCCAUGUAGGUGAGGAUAUCGUCAUGACU”, the “apparent Kd” value is 160 nM under setting [1] and 264 nM under setting [2].
With “UAGCAUAGUACGGCCGCCACUCCUGGUUCCCGGCCGUGUGUAAGACAUGAGGAUCACCCAUGUAGGAGGACCGGGUAUCGCUUGC”, the “apparent Kd” value (designed as: ON switch for tryptophan, no ligand) worked out at 14 nM and the “apparent Kd” value (ligand present: tryptophan, designed as: ON switch for tryptophan) was found to be 15.2 nM.
For “UACGGAGCUCAGAAGGGACACUGCGGAGAUAUGUCAGGAUAUGACUUCUUAUCGUGUGGUGACAUGAGGAUCACCCAUGUGCUU”, the “apparent Kd” value is, setting by setting: under setting [1], 209 nM; under setting [2], 338 nM.
Consider “GCAGGCGUUAAGAAGGUUCUCCCACAUGAGGAUCACCCAUGUUGACAUGCUAGAGUCAUUACAAGAAAGGAUAUUAGCGAAUUG”, for which the “apparent Kd” value under setting [3] came to 114 nM and the “apparent Kd” value under setting [4] is 25.8 nM.
In the case of “AAAUUACACGAGAAGGGCAGUGAAUAUCUGUCUGCAGGAUAUCGCUACAUGAGGAUCACCCAUGUUUUCAGUAGUACUAGCGAA”, the “apparent Kd” value is, setting by setting: under setting [1], 9.74 nM; under setting [2], 9.06 nM.
On to “ACGAACAUGAGGAUCACCCAUGUUGUUUCUAAGACUCGGUCAAGAAGGUGUCGUUACGAGUCGAACAAGGAUAUUGAUCCGAAC”, for which the “apparent Kd” value was 28.6 nM under setting [3] and 20.6 nM under setting [4].
As for “AUAGAUAAGCAGAAGGGCUUGAGAUCCGUAACUAUUGACAUGAGGAUCACCCAUGUUCGUCCCUAGCAGGAUAUGCAAAGAAGC”, the “apparent Kd” value by setting is: under setting [3], 61.2 nM; under setting [4], 22.5 nM.
In the case of “UCGCUGUAAGGAUAUACUCCGUUACUGUGUUAUAACGGACCGUAGAAGGUACAUGAGGAUCACCCAUGUGAAGU”, the “apparent Kd” value is 11.1 nM under setting [1] and 17.8 nM under setting [2].
Regarding “UAUUAACAUGAGGAUCACCCAUGUUAUAGAGACCUAGGAUAUGCUUGCAUCCUCGCUCGUGCAGAAGGAGGUUUAU”, the “apparent Kd” value under setting [3] was found to be 7.08 nM and the “apparent Kd” value under setting [4] was determined as 5.88 nM.
For “CUUCCCACGUAGAAGGUGCACCAGUUAACCAAUAACAGGUUGACAUGAGGAUCACCCAUGUUUCGCAAGGAUAUACUGUUCACG”, the “apparent Kd” value by setting is: under setting [3], 48.5 nM; under setting [4], 34.8 nM.
Take “UCUUGACAUGAGGAUCACCCAUGUCACAUUUCUAGAGGAUAUAUACAUGUUGAUCUCUGUAUAGAAGGCUAAGUCG”: the “apparent Kd” value under setting [3] amounted to 18.5 nM and the “apparent Kd” value under setting [4] came to 11.7 nM.
With “UCGGAUACUGUAGGAUAUCGACCAAAUUUUCCUCGAGAAGGACAUCUAUAUAUAGAGAACAUGAGGAUCACCCAUGUGUUUUUG”, the “apparent Kd” value stood at 15 nM under setting [1] and 15.2 nM under setting [2].
For “CGUAAUAACUCACAGGAUAUGCGAGAGGAGACAUGAGGAUCACCCAUGUGACCAUGAAUAUUCCUGCAGAAGGGUGAUAAAUCAUU”, the “apparent Kd” value runs as follows: under setting [3], 13 nM; under setting [4], 18 nM.
With “CCAGUUGACUAGAAGGCAAUACGGAUAAAGUAACUGACCACAUGAGGAUCACCCAUGUAUCCCAUUGAGGAUAUAGCAUUAAGU”, the “apparent Kd” value stood at 44.2 nM under setting [1] and 25.8 nM under setting [2].
On to “UAUACUAAUGUCAGGAUAUUAUAAAGUAAGAUAUAUAAGAAGGGACAUGAGGAUCACCCAUGUGACAAGGACGA”, for which the “apparent Kd” value under setting [1] amounted to 13.4 nM and the “apparent Kd” value under setting [2] is 29.8 nM.
Take “AAUCCUAAUGUCAGGAUAUUGCAGAAGCCAGAACACAAGAAGGGACAUGAGGAUCACCCAUGUAUAGUCACAUA”: the “apparent Kd” value under setting [1] is 22.4 nM and the “apparent Kd” value under setting [2] was found to be 59.1 nM.
In the case of “UAAGACGGGCGAGGAUAUACGAACUGGGUCAAAGUAGAAGGCGCGAGUCAUUGUUAUAAUCCAACAUGAGGAUCACCCAUGUCU”, the “apparent Kd” value by setting is: under setting [3], 91.6 nM; under setting [4], 15.6 nM.
Regarding “UAAAGAUGUGCAGGAUAUUAGAAACGGCGGGAACUUAAAUUCAAACAUGAGGAUCACCCAUGUAAUAAGAAGGGCAAACUAAGA”, the “apparent Kd” value under setting [1] worked out at 15.9 nM and the “apparent Kd” value under setting [2] was found to be 20.6 nM.
As for “CAAAGGAACCAGAAGGCCAUAGGUAAAAUAGUUGGAGGAUAUGGGCACAUGAGGAUCACCCAUGUUCACUGUAAUCAGGAAUAG”, the “apparent Kd” value is, setting by setting: under setting [3], 102 nM; under setting [4], 35.3 nM.
Take “CGGAUUUGGUAGAAGGUUUCGUCACAUAUCGCAAAAGGAUAUACUAAACAUGAGGAUCACCCAUGUGUCGUGGGAGUUAAUUCA”: the “apparent Kd” value under setting [1] came to 72.3 nM and the “apparent Kd” value under setting [2] is 70.5 nM.
The corresponding values for “ACAUACGAACGAGGAUAUCUCCACAUGAGGAUCACCCAUGUUUGGGUCCGAUAGUAGCGUGCAAAAGAGAAGGCGUGUACAUCC” are 22.8 nM and 25.5 nM.
Turning to “UUCUCACAUGAGGAUCACCCAUGUCUAAGGAGUACAGGAUAUGUGCCGUGAUUUUCGAGUACAGAAGGGUACAAUU”, the “apparent Kd” value came to 273 nM under setting [3] and 33.6 nM under setting [4].
Consider “UGCCCAAACAUGAGGAUCACCCAUGUUGUGACCUCGGGAGCCAGAAGGGUAUUAAACAAGUCGGUACAGGAUAUGGUCUAGUAA”, for which the “apparent Kd” value was 343 nM under setting [1] and 214 nM under setting [2].
With “GGCACACAUGAGGAUCACCCAUGUGGCGAUACCAGUUGAUGGUAAAACCCUUGGCAGCGCCAGUCACAUGCAGAUAGUUACUGAA”, the “apparent Kd” value was found to be 13.9 nM under setting [5] and 16.5 nM under setting [6].
Regarding “GGAAGUCAAGGAUAUACAUGAGGAUCACCCAUGUCAGGUGCCAAUUAUGUUCUAUAGUGUAGAAGGUGACAAUG”, the “apparent Kd” value was determined as 112 nM under setting [1] and 183 nM under setting [2].
In the case of “AGAAGUCCAGACUACACGUGGAAAAGCGAUACCAGACUCAUAGGUGUCCCUUGGCAGCGCGUAACAUGAGGAUCACCCAUGUGAU”, the “apparent Kd” value is, setting by setting: (designed as: OFF switch for theophylline, no ligand) 142 nM; (ligand present: theophylline, designed as: OFF switch for theophylline) 139 nM.
For “AGGGAACAUGAGGAUCACCCAUGUGCCGAUACCAGUGAUUUUCAGCACCCUUGGCAGCGGAACCUUUGUUAUAUUAUUCUUAGGG”, the “apparent Kd” value was 36.7 nM under setting [5] and 28.2 nM under setting [6].
On to “GUACAUUUUGCAGGAUAUGUUCAAUACAUGAGGAUCACCCAUGUUCCCUGCUCGGGUCGAGCAUAACAGAAGGGCACUAUAUGU”, for which the “apparent Kd” value was determined as 28.9 nM under setting [3] and 12.1 nM under setting [4].
As to “CGGUCACAUGAGGAUCACCCAUGUAAGGAUAUAGAUGUCUGUGUCAACCGACGGGCUUCUAGAAGGUACGGAUG”, the “apparent Kd” value is, setting by setting: under setting [1], 18.6 nM; under setting [2], 18.1 nM.
For the sequence “GAUAGUGAUCCGGGUUACAUGAGGAUCACCCAUGUUACAAAUAGAAGGUCAGAACAAAAUUGAAAGAAGGAUAUAUUUUCAUUG”, the “apparent Kd” value by setting is: under setting [1], 44.1 nM; under setting [2], 39.6 nM.
Take “UACCAAAUCACAGGAUAUGAGGCGCCAGCUAGGUCAGAAGGGUGACAUGAGGAUCACCCAUGUUCGCAGAAAAUAAUUGCUAAG”: the “apparent Kd” value under setting [3] is 688 nM and the “apparent Kd” value under setting [4] is 678 nM.
Take “ACAUGAGGAUCACCCAUGUCUACGAAGGUCGAAAUUAAUACCAGAAGGCGCGUCGACUAAGAGUGCGAGGAUAUGGUGUGUCGA”: the “apparent Kd” value by setting is: under setting [3], 52 nM; under setting [4], 9.96 nM.
For “AAUCAGAAAGGAUAUACAAGGAUUUUAUAUAGCACUGCUGGACAUGAGGAUCACCCAUGUAGAAGGUUCGCCCU”, the “apparent Kd” value amounted to 11.3 nM under setting [1] and 9.51 nM under setting [2].
Taken in the same sequence, the figures for “CGGAAACAAGUAGGAUAUCACUUGAAUGUACAUGAGGAUCACCCAUGUUCCUUACGGCCGCGUUUUGAGAAGGACUAUUCAAAA” were 17.6 nM and 15 nM.
With “GUUUCGUCAGGAUAUGCUUAAGAAGUCUUCUCACCGGACUUGCAGAAGGGACAUGAGGAUCACCCAUGUGGUAA”, the “apparent Kd” value runs as follows: under setting [1], 36.5 nM; under setting [2], 167 nM.
“GCUAGCGGUAAGAAGGCAUAGACCAAAACUUCAUGAGGAUAUUAUUUGCGGCAUUCGCUCCAAGGACAUGAGGAUCACCCAUGU”: the “apparent Kd” value was determined as 15.4 nM under setting [3] and 16.3 nM under setting [4].
With “UCUAGUGCAUAGGAUAUCAUGGUUCAUUAGUACUGAGAAGGAUGCACAUGAGGAUCACCCAUGUUCUCUGACAG”, the “apparent Kd” value is, setting by setting: under setting [1], 26.2 nM; under setting [2], 80.5 nM.
For the sequence “UCAGUGGGUUCGGCCGCCACUUGAGUGAUGGUGCCUCAAUAAGUCUACAUGAGGAUCACCCAUGUAAGGACCGGGAAUUUUAUGG”, the “apparent Kd” value (designed as: OFF switch for tryptophan, no ligand) was determined as 35.3 nM and the “apparent Kd” value (ligand present: tryptophan, designed as: OFF switch for tryptophan) stood at 32.5 nM.
Regarding “UUCACAAGAAUUUACAUGAGGAUCACCCAUGUCCUUGCAAAGGAGGAUAUUGAGUACAAGACCUACAAGAAGGCCAGAGACAAG”, the “apparent Kd” value was found to be 46.4 nM under setting [3] and 15.5 nM under setting [4].
The corresponding values for “AGCGCUUAACCAUAGGAUAUAUUGAUCAUUACAUGAGGAUCACCCAUGUGUCGAAGAAGGCAAUCAUAGAAGGAUGUCAUGUCGCU” are 26.7 nM and 17.3 nM.
As to “GAAAUAUAGUCAGGAUAUCAGGACAUGAGGAUCACCCAUGUACUGAAUGGGCUGGUGAAAAGAGAUGAGAAGGGACACACUAGA”, the “apparent Kd” value reads like this: under setting [1], 6.23 nM; under setting [2], 5.78 nM.
“GGACCAAGGAGGGAGGAUAUCACAUACAAAACAUGAGGAUCACCCAUGUAGAAGAGACAAGAUACAGAGAAGGCCCAGAAAUAAAA”: the “apparent Kd” value runs as follows: under setting [3], 14 nM; under setting [4], 9.27 nM.
As to “GGUUAACAUGAGGAUCACCCAUGUCUUGAUACCAGUCGUUAUCUUGACCCUUGGCAGCAAGAUGACCGUUAGCAGCCGUCUUCUC”, the “apparent Kd” value is, setting by setting: under setting [5], 13.2 nM; under setting [6], 19.5 nM.
As for “GAUCAACAUGAGGAUCACCCAUGUCAGGAUAUGCAGACAGUCUUUACGUCAGUCGUAAGCAGAAGGGACUACGG”, the “apparent Kd” value reads like this: under setting [1], 52.5 nM; under setting [2], 69.6 nM.

The apparent Kd is a dissociation constant that holds for the conditions of the assay.

(Values after the EternaBench riboswitch data.)
